As a reminder, the IC50 is the concentration at which inhibition is half-maximal.

Activity calls are given as the source filed them. The rule behind the calls is not given here.

Common to all, as to assay type: cell-based
Experiment [1] has as its target T1, Sodium-dependent dopamine transporter (Homo sapiens, UniProt Q01959). The experiment in a line: Inhibition of re-uptake of [3H]-dopamine at human DAT expressed in HEK293 cells preincubated for 5 mins followed by [3H]-dopamine addition measured after 1 min by liquid scintillation counting. The method, boiled down: (§1)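 HEK293 cells stably expressing human DAT or NET, seeded on PDL-coated plates 24 h before. Preincubated 5 min in Krebs–HEPES buffer pH 7.3 with compound at 0.001 μM to 1 mM (DMSO stock diluted in buffer). Substrate then added: 0.2 μM [3H]dopamine for DAT, 1 min; 0.05 μM [3H]MPP+ for NET, 3 min. Room temperature. Uptake stopped with ice-cold buffer. Cells lysed in 1% SDS and counted by scintillation. Unspecific uptake defined with 10 μM mazindol. IC50 by nonlinear regression.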

Experiment [2] concerns the target Sodium-dependent noradrenaline transporter (Homo sapiens, UniProt P23975). The experiment in a line: Inhibition of re-uptake of [3H]MPP+ at human NET expressed in HEK293 cells preincubated for 5 mins followed by […] addition measured after 3 min by liquid scintillation counting. The method, boiled down:
as §1

Experiment [3] addresses Sodium-dependent serotonin transporter (Homo sapiens, UniProt P31645). Kind of experiment: Inhibition of re-uptake of [3H]-5-HT at human SERT expressed in HEK293 cells preincubated for 5 mins followed by [3H]-dopamine addition measured after 1 min by liquid scintillation counting.
The target of experiment [4] is T1, Sodium-dependent dopamine transporter. The experiment in a line: Displacement of [3H]WIN 35,428 from human DAT expressed in HEK293 cells at 2 and 4 uM after 30 mins in presence of increasing concentration of cocaine by liquid scintillation counting. In a few lines: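 Intact HEK-DAT cells on PDL-coated plates, in binding buffer (HEPES, NaCl, KCl, CaCl2, MgCl2, 10 μM ZnCl2, glucose, pH 7,3). Incubated with ~10 nM [3H]WIN 35,428, fixed concentrations of test compound and cocaine 0.001–1 μM, 30 min at 25 °C. Nonspecific binding defined with 30 μM mazindol. Cells lysed in 1% SDS and counted by scintillation. Reciprocal of bound (fmol) plotted against cocaine concentration as Dixon plot. Three experiments in triplicate, mean ± SD.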
A general note: Displacement assays read how much labelled ligand stays bound in the presence of the test substance.

Sequence of Sodium-dependent serotonin transporter (P31645 whole entry): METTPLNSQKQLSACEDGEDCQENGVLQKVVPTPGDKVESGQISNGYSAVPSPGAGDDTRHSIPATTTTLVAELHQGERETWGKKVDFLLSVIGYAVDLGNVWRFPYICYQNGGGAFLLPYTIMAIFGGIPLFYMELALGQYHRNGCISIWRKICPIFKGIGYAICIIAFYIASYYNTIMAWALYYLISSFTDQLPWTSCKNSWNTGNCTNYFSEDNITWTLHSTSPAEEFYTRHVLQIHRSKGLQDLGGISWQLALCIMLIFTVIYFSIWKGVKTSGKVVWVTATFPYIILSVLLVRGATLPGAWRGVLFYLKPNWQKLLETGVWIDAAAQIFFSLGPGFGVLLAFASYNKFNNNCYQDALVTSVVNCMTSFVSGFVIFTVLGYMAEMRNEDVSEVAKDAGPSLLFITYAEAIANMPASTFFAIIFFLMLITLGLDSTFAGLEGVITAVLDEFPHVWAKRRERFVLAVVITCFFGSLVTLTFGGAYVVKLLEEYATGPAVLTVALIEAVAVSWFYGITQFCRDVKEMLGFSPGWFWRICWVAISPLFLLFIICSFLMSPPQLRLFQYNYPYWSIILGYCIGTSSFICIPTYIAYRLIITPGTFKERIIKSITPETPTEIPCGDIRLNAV
Sequence of Sodium-dependent noradrenaline transporter (P23975 whole entry): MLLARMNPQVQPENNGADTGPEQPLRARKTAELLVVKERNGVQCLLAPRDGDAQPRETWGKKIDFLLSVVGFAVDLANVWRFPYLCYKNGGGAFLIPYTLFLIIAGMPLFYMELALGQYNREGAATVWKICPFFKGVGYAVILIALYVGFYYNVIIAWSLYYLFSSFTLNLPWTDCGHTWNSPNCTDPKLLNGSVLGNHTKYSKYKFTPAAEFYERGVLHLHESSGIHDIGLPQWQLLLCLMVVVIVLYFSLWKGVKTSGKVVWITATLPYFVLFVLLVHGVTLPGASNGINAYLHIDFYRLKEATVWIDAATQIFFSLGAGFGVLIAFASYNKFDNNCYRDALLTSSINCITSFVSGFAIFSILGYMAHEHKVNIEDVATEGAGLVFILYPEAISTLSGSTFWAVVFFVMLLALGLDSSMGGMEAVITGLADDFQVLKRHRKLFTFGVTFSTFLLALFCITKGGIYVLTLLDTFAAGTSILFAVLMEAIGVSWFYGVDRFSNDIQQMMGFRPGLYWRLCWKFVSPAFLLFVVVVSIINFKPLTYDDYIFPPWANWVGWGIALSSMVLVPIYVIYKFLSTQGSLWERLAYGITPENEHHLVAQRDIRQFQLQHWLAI
T1 sequence (Q01959 whole entry): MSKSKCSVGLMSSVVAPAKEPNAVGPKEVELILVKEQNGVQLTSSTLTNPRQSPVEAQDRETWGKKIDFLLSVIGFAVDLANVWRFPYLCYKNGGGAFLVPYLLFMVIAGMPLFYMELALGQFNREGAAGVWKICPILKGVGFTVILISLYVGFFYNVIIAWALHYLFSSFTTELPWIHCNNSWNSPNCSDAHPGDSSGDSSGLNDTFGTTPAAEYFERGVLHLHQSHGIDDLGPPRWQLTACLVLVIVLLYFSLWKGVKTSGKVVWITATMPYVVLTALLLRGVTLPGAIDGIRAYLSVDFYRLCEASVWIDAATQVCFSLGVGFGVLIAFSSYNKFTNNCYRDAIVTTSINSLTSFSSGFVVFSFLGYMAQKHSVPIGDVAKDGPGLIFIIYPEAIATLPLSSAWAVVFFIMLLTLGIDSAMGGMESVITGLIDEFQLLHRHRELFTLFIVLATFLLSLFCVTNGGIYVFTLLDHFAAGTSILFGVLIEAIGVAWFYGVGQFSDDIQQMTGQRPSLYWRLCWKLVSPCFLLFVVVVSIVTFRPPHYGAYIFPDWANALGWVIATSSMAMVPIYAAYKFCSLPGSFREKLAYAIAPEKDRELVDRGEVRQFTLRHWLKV

On to `Cc1ccc(C(c2ccccc2)[S+]([O-])Cc2cccs2)cc1` (stereo unspecified), for which the half-maximal inhibitory concentration (IC50) in experiment [1] (read-out: IC50) came out at 2 µM; in experiment [2] (read-out: IC50) it was 152 µM; in experiment [3] (read-out: IC50) it was 118 µM.

On to `Cc1scc(C[S+]([O-])C(c2ccccc2)c2ccccc2)c1C` (stereo unspecified), for which the IC50 in experiment [1] (read-out: IC50) was 284 µM; in experiment [2] (hek293), “Not Active”; in experiment [3] (hek293), “Not Active”.

Take `[O-][S+](Cc1ccncc1)C(c1ccccc1)c1ccccc1` (stereo unspecified): the IC50 is 63.5 µM in experiment [1] (read-out: IC50), “Not Active” in experiment [2] (hek293) and “Not Active” in experiment [3] (hek293).

Turning to `COc1ccnc(C[S+]([O-])C(c2ccccc2)c2ccccc2)c1OC` (stereo unspecified), the half-inhibitory concentration (IC50) entry in experiment [1] (hek293), in experiment [2] (hek293) and in experiment [3] (hek293) was “Not Active” each time.

On to `CC(C)c1nnsc1C[S+]([O-])C(c1ccccc1)c1ccccc1` (stereo unspecified), for which the IC50 in experiment [1] (read-out: IC50) is 69.1 µM; in experiment [2] (read-out: IC50), 30 µM; in experiment [3] (hek293) it was “Not Active”.

On to `[O-][S+](Cc1ccsc1Br)C(c1ccccc1)c1ccccc1` (stereo unspecified), for which the half-inhibitory concentration (IC50) amounted to 29.3 µM in experiment [1] (read-out: IC50), 144 µM in experiment [2] (read-out: IC50) and 59.6 µM in experiment [3] (read-out: IC50).

Regarding `[O-][S+](Cc1ccsc1)C(c1ccccc1)c1ccccc1` (stereo unspecified), the figures for the IC50 in experiment [1] (read-out: IC50), in experiment [2] (read-out: IC50) and in experiment [3] (hek293) were 3 µM, 57.6 µM and “Not Active”, respectively.

As for `[O-][S+](Cc1sccc1Cl)C(c1ccccc1)c1ccccc1` (stereo unspecified), the half-inhibitory concentration (IC50) in experiment [1] (read-out: IC50) is 4.9 µM; in experiment [2] (read-out: IC50), 188 µM; in experiment [3] (hek293) it was “Not Active”.

On to `[O-][S+](Cc1cccs1)C(c1ccccc1)c1ccc(Br)cc1` (stereo in doubt; 11c), for which the IC50 in experiment [1] (read-out: IC50) was 4.2 µM; in experiment [2] (hek293), “Not Active”; in experiment [3] (hek293) it was “Not Active”.

Turning to `[O-][S+](Cc1csc(Br)c1)C(c1ccccc1)c1ccccc1` (stereo unspecified), the IC50 stood at 16.6 µM in experiment [1] (read-out: IC50), 67.2 µM in experiment [2] (read-out: IC50) and 44.7 µM in experiment [3] (read-out: IC50).

In the case of `[O-][S+](Cc1cccs1)C(c1ccccc1)c1ccc(Br)cc1` (stereo in doubt; 11h), in experiment [1] (read-out: IC50), the IC50 came to 2.4 µM.

As for `COc1cc(C)nc(C[S+]([O-])C(c2ccccc2)c2ccccc2)n1` (stereo unspecified), the results for the IC50 in experiment [1] (read-out: IC50), in experiment [2] (read-out: IC50) and in experiment [3] (hek293) were 90.5 µM, 228 µM and “Not Active”, respectively.

Regarding `COC1NN=C(C[S+]([O-])C(c2ccccc2)c2ccccc2)S1` (stereo unspecified), the IC50 in experiment [1] (read-out: IC50) is 108 µM; in experiment [2] (read-out: IC50), 146 µM; in experiment [3] (hek293), “Not Active”.

For `[O-][S+](Cc1cc(Br)cs1)C(c1ccccc1)c1ccccc1` (stereo unspecified), the IC50 in experiment [1] (read-out: IC50) was 13.7 µM; in experiment [2] (hek293), “Not Active”; in experiment [3] (read-out: IC50), 70.9 µM.

Consider `Cc1cc(O)nc(C[S+]([O-])C(c2ccccc2)c2ccccc2)n1` (stereo unspecified), for which the IC50 in experiment [1] (read-out: IC50) is 109 µM; in experiment [2] (hek293), “Not Active”; in experiment [3] (hek293), “Not Active”.

On to `Cc1nnc(C[S+]([O-])C(c2ccccc2)c2ccccc2)s1` (stereo unspecified), for which the IC50 result in experiment [1] (hek293), in experiment [2] (hek293) and in experiment [3] (hek293) was “Not Active” in each case.

`Cc1cnc(C[S+]([O-])C(c2ccccc2)c2ccccc2)nc1` (stereo unspecified): the IC50 was 156 µM in experiment [1] (read-out: IC50), “Not Active” in experiment [2] (hek293) and “Not Active” in experiment [3] (hek293).

As to `[O-][S+](Cc1cccs1)C(c1ccc(Cl)cc1)c1ccc(Cl)cc1` (stereo unspecified), the half-inhibitory concentration (IC50) in experiment [1] (read-out: IC50) was 7.2 µM; in experiment [2] (hek293) it was “Not Active”; in experiment [3] (hek293), “Not Active”.

In the case of `[O-][S+](Cc1nc(C(F)(F)F)no1)C(c1ccccc1)c1ccccc1` (stereo unspecified), the concentration for half-maximal inhibition (IC50) turned out to be 43.7 µM in experiment [1] (read-out: IC50), 71 µM in experiment [2] (read-out: IC50) and 209 µM in experiment [3] (read-out: IC50).

Regarding `[O-][S+](Cc1cccs1)C(c1ccccc1)c1ccc(Br)cc1` (stereo in doubt; 11g), the IC50 in experiment [1] (read-out: IC50) amounted to 3.7 µM.

As for `[O-][S@+](Cc1cccs1)[C@H](c1ccccc1)c1ccc(Br)cc1`, the IC50 in experiment [1] (read-out: IC50) was 1.5 µM; in experiment [2] (hek293) it was “Not Active”; in experiment [3] (hek293) it was “Not Active”.

Consider `[O-][S@@+](Cc1cccs1)[C@@H](c1ccccc1)c1ccc(Br)cc1`, for which the values for the IC50 in experiment [1] (read-out: IC50), in experiment [2] (hek293) and in experiment [3] (hek293) were 4.1 µM, “Not Active” and “Not Active”, respectively.

Turning to `Cc1noc(C[S+]([O-])C(c2ccccc2)c2ccccc2)n1` (stereo unspecified), the values for the IC50 in experiment [1] (read-out: IC50), in experiment [2] (hek293) and in experiment [3] (hek293) were 56.7 µM, “Not Active” and “Not Active”, respectively.

Regarding `Cc1ccc(C(c2ccc(C)cc2)[S+]([O-])Cc2cccs2)cc1` (stereo unspecified), the IC50 in experiment [1] (read-out: IC50) is 5.8 µM; in experiment [2] (hek293), “Not Active”; in experiment [3] (hek293) it was “Not Active”.

As for `NC(=O)C[S+]([O-])C(c1ccccc1)c1ccccc1` (stereo unspecified) [MODAFINIL], in experiment [2] (read-out: IC50), the IC50 amounted to 284 µM.

As for `Cc1cc(C[S+]([O-])C(c2ccccc2)c2ccccc2)nc(C)n1` (stereo unspecified), the IC50 is 82.6 µM in experiment [1] (read-out: IC50), 768 µM in experiment [2] (read-out: IC50) and “Not Active” in experiment [3] (hek293).

`[O-][S+](Cc1cccs1)C(c1ccc(F)cc1)c1ccc(F)cc1` (stereo unspecified): the values for the IC50 in experiment [1] (read-out: IC50), in experiment [2] (read-out: IC50) and in experiment [3] (read-out: IC50) were 4 µM, 113 µM and 120 µM, respectively.

For `[O-][S+](Cc1nc(O)cc(C(F)(F)F)n1)C(c1ccccc1)c1ccccc1` (stereo unspecified), the 50% inhibitory concentration (IC50) in experiment [1] (read-out: IC50) was 40.4 µM; in experiment [2] (hek293), “Not Active”; in experiment [3] (hek293) it was “Not Active”.

As for `O=c1[nH]nc(C[S+]([O-])C(c2ccccc2)c2ccccc2)s1` (stereo unspecified), the IC50 in experiment [1] (read-out: IC50) was 38.1 µM; in experiment [2] (read-out: IC50), 85.7 µM; in experiment [3] (hek293), “Not Active”.

As to `[O-][S+](Cc1ccc(Cl)s1)C(c1ccccc1)c1ccccc1` (stereo unspecified), the IC50 in experiment [1] (read-out: IC50) worked out at 12.8 µM; in experiment [2] (read-out: IC50), 68.4 µM; in experiment [3] (read-out: IC50) it was 57.2 µM.

Consider `Cc1nc(O)cc(C[S+]([O-])C(c2ccccc2)c2ccccc2)n1` (stereo unspecified), for which, in experiment [4], the inhibition result was “Active”. Also, the IC50 is 3.1 µM in experiment [1] (read-out: IC50), “Not Active” in experiment [2] (hek293) and “Not Active” in experiment [3] (hek293).

Regarding `[O-][S+](Cc1cc(C2CC2)on1)C(c1ccccc1)c1ccccc1` (stereo unspecified), the IC50 in experiment [1] (read-out: IC50) is 38.6 µM; in experiment [2] (hek293), “Not Active”; in experiment [3] (hek293), “Not Active”.

The record behind these values is ChEMBL document CHEMBL4028886 (J Med Chem, 2017).
